Data on three compounds can be found in ChEMBL document CHEMBL1811909, “Synthesis and antiproliferative activity of novel 2-aryl-4-benzoyl-imidazole derivatives targeting tubulin polymerization” (Bioorg Med Chem, 2011).

What is called IC50 is the concentration at which inhibition is half-maximal. Higher therefore signals weaker potency in that assay.

Data set [1] has as its system Liver microsomes. Nature of the data set: Metabolic stability of the compound in human liver microsomes at 0.5 uM up to 90 mins by LC-MS analysis. It counts as ADME, Microsome. In general terms: Liver microsomes are a subcellular fraction often used to study metabolism.
The test system of data set [2] is Liver microsomes. In words: Metabolic stability of the compound in human liver microsomes at […] up to 90 mins by LC-MS analysis. It counts as ADME, Microsome. In outline: (§1)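 Aliquots were drawn at 5, 10, 20, 30, 60 and 90 min and quenched in acetonitrile containing internal standard. After centrifugation, supernatants were measured by LC-MS/MS to follow parent loss and derive half-life.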

The test system of data set [3] is Liver. Nature of the data set: Half life in mouse liver microsomes at 0.5 uM by LC-MS analysis. It counts as ADME, Microsome. The essentials: (§2)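 Compound at 0.5 µM incubated with 1 mg/mL liver microsomal protein at 37 °C with shaking. […] Samples taken at 5, 10, 20, 30, 60 and 90 min and quenched with acetonitrile containing internal standard. After centrifugation, the supernatant was analysed by LC-MS/MS.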

Data set [4] relates to Liver microsomes. Nature of the data set: Half life in rat liver microsomes at 0.5 uM by LC-MS analysis. It counts as ADME, Microsome. The essentials:
as §2

The subject of data set [5] is Liver. In words: Metabolic stability of the compound in dog liver microsomes at 0.5 uM up to 90 mins by LC-MS analysis. It counts as ADME, Canis lupus familiaris, Microsome. In outline: as §2
Data set [6] is filed under the species Bos taurus. Nature of the data set: Inhibition of bovine brain tubulin polymerization after 15 mins by spectrophotometric analysis. The essentials:
(§3)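 Bovine brain tubulin (>97% pure, 0.4 mg per assay) mixed with compound at 5, 10 or 20 µM, with 5% DMSO as vehicle control. Buffer: 80 mM PIPES, 2.0 mM MgCl2, 0.5 mM EGTA, 1 mM GTP, pH 6.9. Polymerization followed at 37 °C as absorbance at 340 nm, read every minute for 15 min.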

Another data set has as its system A-375. Nature of the data set: Antiproliferative activity against human A375 cells after 48 hrs by sulforhodamine B assay. It counts as functional, cell-based. As to conditions: A-375, 48 h. In general terms: Sulforhodamine B stains cellular protein and so reports cell mass.
A short description of data set [7]: Antiproliferative activity against human WM164 cells after 48 hrs by sulforhodamine B assay. It counts as functional, cell-based. As to conditions: WM164, 48 h.
The next data set concerns LNCaP. In words: Antiproliferative activity against human LNCAP cells after 96 hrs by sulforhodamine B assay. It counts as functional, cell-based.
The test system of data set [8] is PC-3. Nature of the data set: Antiproliferative activity against human PC3 cells after 96 hrs by sulforhodamine B assay. Conditions: PC-3, 96 h. It counts as functional, cell-based.
Data set [9] concerns DU-145. In words: Antiproliferative activity against human DU145 cells after 96 hrs by sulforhodamine B assay. It counts as functional, cell-based. As to conditions: DU-145, 96 h.
The subject of the next data set is PPC-1. Nature of the data set: Antiproliferative activity against human PPC1 cells after 96 hrs by sulforhodamine B assay. It counts as functional, cell-based. Conditions: PPC-1, 96 h.
The test system of data set [10] is MDA-MB-435. In words: Antiproliferative activity against human MDA-MB-435 cells by sulforhodamine B assay. It counts as functional, cell-based.
In data set [11] the test system is MDA-MB-435. In words: Antiproliferative activity against human MDA-MB-435 cells expressing LCC6MDR1 by sulforhodamine B assay. It counts as functional, cell-based.
In data set [12] the test system is PC-3. In words: Antiproliferative activity against human PC3 cells by sulforhodamine B assay. It counts as functional, cell-based. In outline:
(§4)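 Prostate cancer cells grown in RPMI 1640 with 10% FBS at 37 °C, 5% CO2. Cells (1000–5000/well, by growth rate) were exposed to a range of concentrations for 96 h, in three to five replicates. Growth was read by SRB: TCA fixation, 0.4% SRB stain, absorbance at 540 nm.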

For data set [13], the system named is PC-3. In words: Antiproliferative activity against human paclitaxel-resistant PC3 cells by sulforhodamine B assay. It counts as functional, cell-based. The essentials:
as §4

The subject of data set [14] is DU-145. Nature of the data set: Antiproliferative activity against human DU145 cells by sulforhodamine B assay. It counts as functional, cell-based.
Data set [15] relates to DU-145. In words: Antiproliferative activity against human paclitaxel-resistant DU145 cells by sulforhodamine B assay. It counts as functional, cell-based. In outline:
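Prostate cancer cells grown in RPMI 1640 with 10% FBS at 37 °C, 5% CO2. Seeded at 1000–5000 cells/well depending on growth rate and exposed to a concentration series for 96 h, in three to five replicates. Cells fixed with 10% TCA and stained with 0.4% SRB, absorbance read at 540 nm.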

In data set [16] the test system is MDA-MB-435. Nature of the data set: Resistance index, ratio of IC50 for human MDA-MB-435 cells expressing LCC6MDR1 to IC50 for human MDA-MB-435 cells. It counts as functional.
The subject of data set [17] is PC-3. Nature of the data set: Resistance index, ratio of IC50 for human paclitaxel-resistant PC3 cells to IC50 for human PC3 cells. It counts as functional. In outline: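 Ratio of SRB-assay IC50 values, paclitaxel-resistant PC-3-TxR over parental PC-3. Both lines grown in RPMI 1640 with 10% FBS and treated for 96 h, in three to five replicates. IC50 taken from absorbance at 540 nm by nonlinear regression.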

In data set [18] the test system is DU-145. In words: Resistance index, ratio of IC50 for human paclitaxel-resistant DU145 cells to IC50 for human DU145 cells. It counts as functional. In outline:
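Ratio of SRB-assay IC50 values, paclitaxel-resistant DU145-TxR over parental DU145. Both lines grown in RPMI 1640 with 10% FBS and exposed to the compound for 96 h, in three to five replicates. Absorbance read at 540 nm after TCA fixation and SRB staining.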

For data set [19], the species on record is Bos taurus. Nature of the data set: Inhibition of bovine brain tubulin polymerization at 10 to 20 uM after 15 mins by spectrophotometric analysis. In outline: as §3
The subject of data set [20] is Liver. Nature of the data set: Half life in mouse liver microsomes at […] by LC-MS analysis. It counts as ADME, Microsome. In outline:
as §1

Data set [21] concerns Liver microsomes. In words: Half life in rat liver microsomes at […] by LC-MS analysis. It counts as ADME, Microsome. In outline:
as §1

Data set [22] concerns Liver. Nature of the data set: Metabolic stability of the compound in dog liver microsomes at […] up to 90 mins by LC-MS analysis. It counts as ADME, Canis lupus familiaris, Microsome. The essentials:
as §1

SMILES strings stand for the structures. The source made the active and inactive calls. No cut-off for these calls is given here.

For the compound `COc1cc(C(=O)c2c[nH]c(-c3ccc(C)cc3)n2)cc(OC)c1OC`, the Stability entry in the data set on Liver microsomes [1], in the data set on Liver microsomes [2] and in the data set with Liver [5] was “Stable” in each case. Further, the t1/2 in the data set on Liver [3] was 12 min; with Liver microsomes [4] it was 20 min. In addition, the inhibition result in the data set filed under Bos taurus [6] is “Dose-dependent effect”.
Regarding `COc1cc(C(=O)c2c[nH]c(-c3ccc(Br)cc3)n2)cc(OC)c1OC`, the IC50 in the data set on A-375 amounted to 30 nM; in [7], 40 nM; with LNCaP it was 30 nM; with PC-3 [8], 40 nM; in the data set with DU-145 [9], 50 nM; in the data set with PPC-1 it was 30 nM. In addition, the IC50 was 86 nM with MDA-MB-435 [10]; 79 nM in the data set with MDA-MB-435 [11]; 18 nM in the data set on PC-3 [12]; 16 nM with PC-3 [13]; 49 nM in the data set with DU-145 [14]; 54 nM in the data set with DU-145 [15]. For the same compound, the “Ratio IC50” value in the data set on MDA-MB-435 [16] is reported as 0.9; in the data set on PC-3 [17], 0.9; with DU-145 [18], 1.1. The inhibition entry in the data set filed under Bos taurus [6] is “Dose-dependent effect”. For the same compound, the inhibition result in the data set filed under Bos taurus [19] was “Active”.
With `COc1cc(C(=O)c2cn(C)c(-c3ccc(C)cc3)n2)cc(OC)c1OC`, the IC50 is 30 nM with A-375; 40 nM in data set [7]; 30 nM in the data set on LNCaP; 40 nM in the data set on PC-3 [8]; 30 nM with DU-145 [9]; 30 nM with PPC-1. The IC50 in the data set on MDA-MB-435 [10] worked out at 83 nM; in the data set with MDA-MB-435 [11] it was 67 nM; in the data set on PC-3 [12] it was 21 nM; in the data set on PC-3 [13], 19 nM; in the data set with DU-145 [15], 52 nM. The “Ratio IC50” value with MDA-MB-435 [16] is listed as 0.8; with PC-3 [17], 0.9; in the data set with DU-145 [18], 1. Besides, the Stability entry with Liver microsomes [1], in the data set on Liver microsomes [2] and in the data set with Liver [22] was “Stable” in each case. The t1/2 in the data set on Liver [20] came out at 5 min; in the data set on Liver microsomes [21], 10 min. In the data set filed under Bos taurus [6], the inhibition entry is “Dose-dependent effect”.
